Shown are actives, neighbours in structure and some others; about 12% of the full set was active somewhere.
bCat nuc transl – alters nuclear translocation of beta-catenin in HeLa cells; immunofluorescence imaging; nuclear translocation activity, % at 5 µM; 190,000 compounds, 0.3% hits; AID 1665;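 active = nuclear translocation activity above 50% at 5 µM, with a well cell count of 50 or more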;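 also: per-cell ratio of nuclear to cytoplasmic median beta-catenin stain intensity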
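assay system = human HeLa cells, endogenous beta-catenin | times = compound treatment 24 h, 37°C, 5% CO2 | detection = Anti-beta-catenin immunofluorescence on PFA-fixed, Triton-permeabilized cells, DAPI nuclei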
Dynein cargo inh – dynein cargo transport inhibition | 3617.4 mouse cells, GR-EGFP nuclear translocation imaging; test concentration mostly 20 µM; stimulated with dexamethasone, 1 µM; hits give low values | z-score, hits read low | 220,000 compounds, 0.47% hits | AID 1381;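 active = plate z-score of nuclear minus cytoplasmic receptor signal below a set negative limit, without overly bright fluorescence or cell loss, cut at about -3.5 in these data, passing the limit was not always enough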;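 also: z-score of nuclear minus cytoplasmic ring GR-EGFP intensity difference per well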
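Buffer or medium – tet-free medium with charcoal-stripped serum · Signal – automated 10x imaging of fixed Hoechst-stained cells · Also added – dexamethasone agonist, 1.0 µM final, for 30 min · Incubation – induction 48 h, compound 1 h, agonist 30 min · Read-out – GR-EGFP nuclear translocation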
CHOP inhibitor – blocks CHOP induction under ER stress; 220,000 compounds, 3.8% hits; AID 2732; inhibition, % at 10 µM; CHO-K1 CHOP-promoter luciferase, tunicamycin-induced, 15-18 h;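 active = compounds that reduced the stress-induced luciferase reporter signal by more than about 70% of percent inhibition, limit read from the data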
MT stabilizer – microtubule stabilizers in HeLa cells | HeLa tubulin immunostaining HCS, 24 h; share of cells brighter than vehicle mean+2SD | % tubulin-high responders, % at 10 µM | 200,000 compounds, 0.83% hits | AID 2205;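 active = plate Z-score above 3 for both tubulin-high and condensed-nucleus cell shares, with cell loss under 80%, at 10 µM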;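 also: anti alpha tubulin signal scored within the nucleus-defined area of each cell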
Autophagy HCS – alters autophagy in cells | MEF GFP-LC3 puncta imaging; test concentration mostly 10 µM | 190,000 compounds, 0.98% hits | calls only at 10 µM (by protocol);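 active = percentage of spot-positive cells more than 3 SD above its plate mean, without a fluorescence outlier flag or 80% toxicity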
Lmaj promast – Leishmania major promastigote growth inhibition; Leishmania major promastigotes, resazurin fluorescence viability; inhibition, % at 10 µM; 200,000 compounds, 9% hits; AID 1063; in the data active = inhibition above about 50%;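 also: promastigotes grown with compound for 44 hours at 28 °C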
A number is an active result; 0 = inactive; - = no result shown; + = active, no number.

SMILES	bCat nuc transl	Dynein cargo inh	CHOP inhibitor	MT stabilizer	Autophagy HCS	Lmaj promast
COc1ccc(-c2noc(CCCC(=O)Nc3ccc(C(N)=O)cc3)n2)cc1	0	0	82	0	0	0
S=C(c1cn(CCOc2cccc3ccccc23)c2ccccc12)N1CCCC1	0	0	0	0	0	94.9
CCc1cc(C(=O)O)c(NC(=O)c2cc(OC)c(OC)c(OC)c2)s1	0	0	0	0	0	0
O=S(=O)(NCCCN1CCOCC1)c1ccc(Cl)s1	0	0	0	-	-	-
CC1=NN(c2nc(-c3ccc(C)cc3)cs2)C(=O)C1N=Nc1ccc2ccccc2c1 (centres undefined)	0	0	0	0	0	0
CCN1CCCC1CNC(=O)c1cc2c(C)nc3ccccc3c2o1 (centres undefined)	0	0	-	0	0	100
CSc1ncc(CO)n1Cc1ccccc1	0	0	0	0	0	0
CCC(=O)Nc1nc2ccccc2n1Cc1ccc(Cl)cc1	0	0	0	0	0	99.4
Cc1ccc(Cn2ccc(NC(=O)c3cc(-c4ccc(F)cc4)on3)n2)cc1	0	0	0	0	0	0
O=C(CSc1nc2ccccc2c(=O)n1Cc1ccc(Cl)cc1)NCc1cccs1	0	0	73	0	0	0
Cc1nn(-c2ccccc2)c(C)c1/C=N/NC(=O)c1cc(-c2ccc(Br)s2)[nH]n1	0	0	70	0	0	56
CN(C)S(=O)(=O)c1cccc(C(=O)Nc2cc(Cl)cc(Cl)c2)c1	0	0	71	0	0	0
CCCCCOc1ccccc1C(=O)NCCC(=O)O	-	0	0	0	0	0
CN(C)CC(C)(C)CNC(C(=O)Nc1ccc(Cl)cc1C(F)(F)F)c1ccccc1 (centres undefined)	0	0	0	0	0	0
CCN1CCN(C(=S)c2ccc(Br)cc2)CC1	0	0	0	0	0	85
O=C(N/N=C/c1ccc(Cl)cc1)C1CC12CCC2 (centres undefined)	0	0	0	0	0	0
CC(/C=C1\SC(=O)N(CC(=O)Nc2cccc(O)c2)C1=O)=C\c1ccccc1	0	0	95	0	0	0
CC(=O)Nc1ccc2nc(C)n(Cc3ccc(Cl)cc3)c(=O)c2c1	0	0	0	0	0	78
CC(C)C1N(S(=O)(=O)c2ccccc2)CCN1S(=O)(=O)c1ccccc1	0	0	76	0	0	0
CC(C)Oc1cccc(C(=O)C2CCCN(Cc3cnn(C(C)C)c3)C2)c1 (centres undefined)	0	0	0	0	0	85
COc1ccc(S(=O)(=O)Nc2ccc(S(=O)(=O)Nc3ccc(F)cc3)cc2)cc1C	0	0	0	0	0	0
CCOC(=O)C1=C(N)OC2=C(C(=O)CC(C)(C)C2)C1c1cccnc1 (centres undefined)	0	0	0	0	0	78.0
c1ccc2c(NCC3CCCO3)nc(N3CCOCC3)nc2c1 (centres undefined)	0	0	0	0	0	0
Cn1c(O)c(C=NCC2CCNCC2)c(=O)n(C)c1=O	0	0	0	0	0	0
COc1ccc(NC(=O)CN2CCCCC2)cc1	-	0	0	0	0	0
SMILES	bCat nuc transl	Dynein cargo inh	CHOP inhibitor	MT stabilizer	Autophagy HCS	Lmaj promast
Cc1ccc(C)c2c1[nH]c1ccc([N+](=O)[O-])cc12	0	0	81.9	0	0	0
Fc1ccc(CN2CCN3CCCC3C2C2CCCCC2)cc1F (centres undefined)	0	0	0	0	0	99
Cc1cc(NC(=O)CSc2ncnc3c2cnn3-c2cccc(Cl)c2)no1	0	0	0	0	0	0
COc1ccc(NC(=O)Cc2coc3cc(C)ccc23)cc1S(=O)(=O)N1CCOCC1	0	0	0	0	0	0
CCCCn1c(O)c(/C=C2\C=NN=C2c2ccccc2)sc1=S	0	0	0	0	0	0
O=C(Nc1ccc2ccccc2n1)C1CCCCC1	0	0	0	-	-	-
COc1ccc(CC(=O)NNS(=O)(=O)c2ccccc2)cc1OC	0	0	0	0	0	0
